Experimental data taken from ChEMBL document CHEMBL4513216, “Probing the Open Global Health Chemical Diversity Library for Multistage-Active Starting Points for Next-Generation Antimalarials” (ACS Infect Dis, 2020).

Experiment: Toxicity liver stage against HepG2, at 10uM
Format: cell-based
Set-up: test concentration 10 uM, cell line HepG2-A16-CD81EGFP
Settings: human, HepG2-A16-CD81EGFP cells; read-out: INHIBITION
Summary of the method: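 Uninfected HepG2-A16-CD81EGFP cells, 3 × 10^3 per well, 1536-well, plated on prespotted compound at 10 μM final, parasite-free screening media added to match infected plates; puromycin 10 μM positive, DMSO 0.5% negative; run in parallel with 48 h PbLuc assay at 37 °C, 5% CO2; viability by CellTiter-Glo luminescence, normalized to controls.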

Question: Which cytotoxicity at 10 µM does the source give for `CCN1CCN(Cc2nc(CC(C)C)no2)CC1` here?
Answer: The cytotoxicity at 10 µM was -23%.

Question: For `Cc1csc(C2(NCc3nc(-c4ccco4)no3)CCCC2)n1`, which cytotoxicity at 10 µM is on record?
Answer: The cytotoxicity at 10 µM was 3.18%.

Question: With `CCc1nc(CN(C)CC(=O)N(C)C2CC2)cs1` as the compound, how does the cytotoxicity at 10 µM read?
Answer: The cytotoxicity at 10 µM was -3.54%.

Question: Which cytotoxicity at 10 µM does the source give for `CC(=O)N1CCC[C@@H](NCc2cccc(F)c2)[C@@H]1c1ccc(C)s1` here?
Answer: The cytotoxicity at 10 µM was -24.2%.

Question: Which cytotoxicity at 10 µM does the source give for `O=C(c1cc[nH]n1)N1CCOCC2(C1)CN(c1ccccc1)C(=O)CO2` (stereo not given) here?
Answer: Its cytotoxicity at 10 µM is -4.96%.

Question: With `O=C(NCc1cccc(N2CC=CC2)c1)NC1CC1` as the compound, how does the cytotoxicity at 10 µM read?
Answer: The cytotoxicity at 10 µM was 9.34%.

Question: Which cytotoxicity at 10 µM does the source give for `Cc1nc2ccc(C(=O)N3C[C@@H](O)[C@H](N4CCN(C)CC4)C3)cc2[nH]1` here?
Answer: The cytotoxicity at 10 µM was -27.5%.

Question: Which cytotoxicity at 10 µM does the source give for `O=S(=O)(N1CCCCCC1)N1CCc2sccc2C1` here?
Answer: The cytotoxicity at 10 µM was -5.6%.

Question: For `Cc1ccccc1-c1cc(C(=O)N2CCCC(n3ccnc3C)C2)[nH]n1` (stereo not given), which cytotoxicity at 10 µM is on record?
Answer: Its cytotoxicity at 10 µM is 14.3%.

Question: With `CCCOc1ccc2ccccc2c1CN1CC[C@@]2(O)CCNC[C@H]2C1` as the compound, how does the cytotoxicity at 10 µM read?
Answer: The cytotoxicity at 10 µM was -148%.

Question: With `CC(=O)NC1CCN(c2nc(N)nc3c2CCCC3)C1` (stereo not given) as the compound, how does the cytotoxicity at 10 µM read?
Answer: Its cytotoxicity at 10 µM is 0.452%.

Question: Which cytotoxicity at 10 µM does the source give for `CNC(=O)Cc1noc(Cc2ccc3c(c2)CCCC3)n1` here?
Answer: Its cytotoxicity at 10 µM is -14.1%.

Question: Which cytotoxicity at 10 µM does the source give for `N#Cc1csc(CNCCOc2ncccc2Cl)c1` here?
Answer: Its cytotoxicity at 10 µM is 8.01%.

Question: Which cytotoxicity at 10 µM does the source give for `CCC(=O)N1CCc2[nH]cnc2C12CCN(C(=O)CCS(C)(=O)=O)CC2` here?
Answer: The cytotoxicity at 10 µM was -14.4%.

Question: With `Cc1c(CN2CCCC(c3[nH]ncc3S(C)(=O)=O)C2)cnn1C` (stereo not given) as the compound, how does the cytotoxicity at 10 µM read?
Answer: Its cytotoxicity at 10 µM is 4.69%.

Question: With `O=C(NCCc1nccs1)c1n[nH]c2c1CCC2` as the compound, how does the cytotoxicity at 10 µM read?
Answer: The cytotoxicity at 10 µM was 3.89%.

Question: Which cytotoxicity at 10 µM does the source give for `CC(C)N(CC(N)=O)C(=O)c1cnc(-c2ccc3c(c2)OCO3)s1` here?
Answer: Its cytotoxicity at 10 µM is -5.92%.

Question: With `CCN1CCN(CCCNc2ncccn2)CC1` as the compound, how does the cytotoxicity at 10 µM read?
Answer: The cytotoxicity at 10 µM was 3.41%.

Question: With `Cc1cnc(C)c(-c2cc(O)c3c(c2)CN(c2ncccn2)CCO3)n1` as the compound, how does the cytotoxicity at 10 µM read?
Answer: Its cytotoxicity at 10 µM is 6.13%.

Question: With `O=C(CCc1ccsc1)N(Cc1ccccn1)C1CC1` as the compound, how does the cytotoxicity at 10 µM read?
Answer: The cytotoxicity at 10 µM was -4.87%.

Question: With `CCCC(Nc1nc(COCC)nc2c1CCNCC2)c1nccn1C` (stereo not given) as the compound, how does the cytotoxicity at 10 µM read?
Answer: Its cytotoxicity at 10 µM is -10.3%.

Question: For `Cc1ccc(C)c(SCC(=O)Nc2cccc(C(=O)N(C)C)n2)c1`, which cytotoxicity at 10 µM is on record?
Answer: Its cytotoxicity at 10 µM is -9.9%.

Question: For `CCn1nc(C)cc1C(=O)N1CCCN(CCCc2ccccc2)CC1`, which cytotoxicity at 10 µM is on record?
Answer: The cytotoxicity at 10 µM was -1.45%.

Question: For `Cc1ccc(CN2CCC(n3cc(C(O)c4ccccc4)nn3)CC2)o1` (stereo not given), which cytotoxicity at 10 µM is on record?
Answer: Its cytotoxicity at 10 µM is 2.11%.

Question: Which cytotoxicity at 10 µM does the source give for `O=C(CCC(F)(F)F)N1CCCC2(CCC(=O)N(CC3CC3)C2)C1` (stereo not given) here?
Answer: Its cytotoxicity at 10 µM is 7.4%.

Question: With `Nc1nc(CN2CCCC2Cn2cncn2)nc2ccccc12` (stereo not given) as the compound, how does the cytotoxicity at 10 µM read?
Answer: Its cytotoxicity at 10 µM is -11.7%.

Question: For `COc1cc(N2CCC3(CC2)CC(N2CCOCC2)C3)ncn1`, which cytotoxicity at 10 µM is on record?
Answer: The cytotoxicity at 10 µM was -6.81%.

Question: For `O=C(Nc1ccc2ncccc2c1)C1CC(=O)N(Cc2ccccn2)C1` (stereo not given), which cytotoxicity at 10 µM is on record?
Answer: The cytotoxicity at 10 µM was 3.31%.

Question: Which cytotoxicity at 10 µM does the source give for `CC(C)COCC(NC(=O)CSc1nnc[nH]1)c1ccco1` (stereo not given) here?
Answer: Its cytotoxicity at 10 µM is 11.4%.

Question: Which cytotoxicity at 10 µM does the source give for `CN1C(=O)CO[C@H]2CN(C(=O)Nc3ccc(F)cc3)C[C@H]21` here?
Answer: Its cytotoxicity at 10 µM is -2.22%.

Question: For `CCO[C@H]1CC[C@H]2[C@H]1OCCN2C(=O)CC1=CCCCC1`, which cytotoxicity at 10 µM is on record?
Answer: The cytotoxicity at 10 µM was 1.75%.

Question: For `CCn1ccnc1CN1CCN(Cc2cccc(C#N)c2)CC1`, which cytotoxicity at 10 µM is on record?
Answer: Its cytotoxicity at 10 µM is -22.3%.

Question: Which cytotoxicity at 10 µM does the source give for `c1ccc(CCNc2ncnc3c2CCN(Cc2c[nH]cn2)CC3)cc1` here?
Answer: The cytotoxicity at 10 µM was 3.16%.

Question: With `Cc1nc(CN2CC(CCCc3ccccn3)(C(=O)N(C)C)C2)co1` as the compound, how does the cytotoxicity at 10 µM read?
Answer: The cytotoxicity at 10 µM was 7.43%.

Question: With `CC(C)N1CCC(C(=O)N(C)CC(=O)c2ccc(O)cc2)CC1` as the compound, how does the cytotoxicity at 10 µM read?
Answer: Its cytotoxicity at 10 µM is -4.33%.

Question: For `COc1ccc(CNC(=O)NC(C)Cn2cccn2)cc1O` (stereo not given), which cytotoxicity at 10 µM is on record?
Answer: The cytotoxicity at 10 µM was -3.1%.

Question: Which cytotoxicity at 10 µM does the source give for `CC(C(=O)N1CCc2sccc2C1)N1CCCN(C2CC2)CC1` (stereo not given) here?
Answer: The cytotoxicity at 10 µM was 3.86%.

Question: For `COCCO[C@H]1CCN(c2cc(OC)ncn2)[C@H]1Cc1cnn(C)c1`, which cytotoxicity at 10 µM is on record?
Answer: Its cytotoxicity at 10 µM is -133%.

Question: With `Cc1nnc(C(C)NCC2(c3ccc(Cl)cc3)CCCC2)o1` (stereo not given) as the compound, how does the cytotoxicity at 10 µM read?
Answer: Its cytotoxicity at 10 µM is 8.29%.

Question: With `Cc1cc(C)cc(CNc2ccc(C(=O)NC(C)CO)cc2)c1` (stereo not given) as the compound, how does the cytotoxicity at 10 µM read?
Answer: The cytotoxicity at 10 µM was -5.48%.

Question: With `CC(C)n1c(C2CCCN(CC(=O)NC(N)=O)C2)nc2ccccc21` (stereo not given) as the compound, how does the cytotoxicity at 10 µM read?
Answer: The cytotoxicity at 10 µM was -7.9%.

Question: With `CCn1nc(C)c2nc(C)nc(NC3CCCC3)c21` as the compound, how does the cytotoxicity at 10 µM read?
Answer: The cytotoxicity at 10 µM was 9.12%.

Question: Which cytotoxicity at 10 µM does the source give for `COc1cc(OC)c2nc(NCCN3CCNC3=O)cc(C)c2c1` here?
Answer: Its cytotoxicity at 10 µM is -3.4%.

Question: For `Cc1nc(CN2CCOCC3(CCCN(c4cnccn4)C3)C2)cs1` (stereo not given), which cytotoxicity at 10 µM is on record?
Answer: Its cytotoxicity at 10 µM is -1.81%.

Question: With `CN1CCN(C(=O)c2nc3c(s2)CCCN3C(=O)C2CC2)CC1` as the compound, how does the cytotoxicity at 10 µM read?
Answer: The cytotoxicity at 10 µM was 1.82%.

Question: For `Fc1ccc(CN2CCCC2Cn2cccn2)c2ncccc12` (stereo not given), which cytotoxicity at 10 µM is on record?
Answer: The cytotoxicity at 10 µM was -5.11%.

Question: For `O=C1OCCN1CCSc1nnnn1C1CCOCC1`, which cytotoxicity at 10 µM is on record?
Answer: The cytotoxicity at 10 µM was -48.4%.

Question: With `CSCC(=O)Nc1ncc(I)cc1C` as the compound, how does the cytotoxicity at 10 µM read?
Answer: Its cytotoxicity at 10 µM is -4.7%.

Question: Which cytotoxicity at 10 µM does the source give for `CCc1nc2n(n1)CC(Nc1ccnc(-c3ccccc3)n1)CC2` (stereo not given) here?
Answer: Its cytotoxicity at 10 µM is -11.7%.

Question: With `CCN1CCN(C(=O)NCc2ccccc2Cn2cncn2)CC1` as the compound, how does the cytotoxicity at 10 µM read?
Answer: The cytotoxicity at 10 µM was 0.663%.

Question: For `Cc1cc(CN(C)C(=O)C2CCS(=O)(=O)C2)no1` (stereo not given), which cytotoxicity at 10 µM is on record?
Answer: The cytotoxicity at 10 µM was 0.746%.

Question: For `O=C1CCC2(CCCN(CCn3cc(Cl)cn3)C2)CN1C1CCCC1` (stereo not given), which cytotoxicity at 10 µM is on record?
Answer: The cytotoxicity at 10 µM was 4.71%.

Question: With `CN(C)C(=O)CNC(=O)c1nc(C2CC2)n(-c2ccccc2Cl)n1` as the compound, how does the cytotoxicity at 10 µM read?
Answer: Its cytotoxicity at 10 µM is -2.03%.

Question: Which cytotoxicity at 10 µM does the source give for `O=C(C1CCC1)N1CCN(Cc2cccnc2)[C@H]2CS(=O)(=O)C[C@H]21` here?
Answer: The cytotoxicity at 10 µM was 1.02%.

Question: For `CCc1nccn1CCCNc1nccc(-c2c(C)nn(C)c2C)n1`, which cytotoxicity at 10 µM is on record?
Answer: The cytotoxicity at 10 µM was 2.96%.
